Where a chain is given by its changes, count along the chain named. The source made the active and inactive calls. No cut-off for these calls is given here.
What was measured:
Type in all cases: cell-based
[1] = biological target: T1, Muscarinic acetylcholine receptor M2 (Homo sapiens, UniProt P08172); test: (§1) Displacement of [3H]-NMS from wild-type human muscarinic M2 receptor expressed in Flp-In-CHO cells by liquid scintillation counting
T1 sequence (P08172 whole entry): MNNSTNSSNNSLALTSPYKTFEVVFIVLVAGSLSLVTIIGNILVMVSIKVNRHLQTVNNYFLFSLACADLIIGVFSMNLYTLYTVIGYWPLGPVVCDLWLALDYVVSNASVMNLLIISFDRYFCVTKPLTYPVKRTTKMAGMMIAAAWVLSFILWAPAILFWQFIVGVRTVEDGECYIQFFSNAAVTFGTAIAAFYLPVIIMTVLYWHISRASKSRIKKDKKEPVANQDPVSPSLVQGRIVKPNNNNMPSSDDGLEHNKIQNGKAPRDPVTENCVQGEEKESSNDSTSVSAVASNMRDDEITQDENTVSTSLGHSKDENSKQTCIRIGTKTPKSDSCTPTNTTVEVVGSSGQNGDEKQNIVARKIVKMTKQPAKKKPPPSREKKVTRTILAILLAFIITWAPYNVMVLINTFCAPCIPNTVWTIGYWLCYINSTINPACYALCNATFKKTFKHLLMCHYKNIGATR
Summary of the method: (§2)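 Separated by rapid filtration, counted by liquid scintillation. Means ± SEM of 3−4 independent experiments in triplicate; unpaired two-tailed t test versus wild type.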

[2] = biological target: Muscarinic acetylcholine receptor M2 (Homo sapiens, UniProt P08172, Y104A); test: (§3) Displacement of [3H]-NMS from human muscarinic M2 Y104A mutant expressed in Flp-In-CHO cells by liquid scintillation counting
Muscarinic acetylcholine receptor M2 (Homo sapiens, UniProt P08172, Y104A), sequence (P08172 whole entry Y104A): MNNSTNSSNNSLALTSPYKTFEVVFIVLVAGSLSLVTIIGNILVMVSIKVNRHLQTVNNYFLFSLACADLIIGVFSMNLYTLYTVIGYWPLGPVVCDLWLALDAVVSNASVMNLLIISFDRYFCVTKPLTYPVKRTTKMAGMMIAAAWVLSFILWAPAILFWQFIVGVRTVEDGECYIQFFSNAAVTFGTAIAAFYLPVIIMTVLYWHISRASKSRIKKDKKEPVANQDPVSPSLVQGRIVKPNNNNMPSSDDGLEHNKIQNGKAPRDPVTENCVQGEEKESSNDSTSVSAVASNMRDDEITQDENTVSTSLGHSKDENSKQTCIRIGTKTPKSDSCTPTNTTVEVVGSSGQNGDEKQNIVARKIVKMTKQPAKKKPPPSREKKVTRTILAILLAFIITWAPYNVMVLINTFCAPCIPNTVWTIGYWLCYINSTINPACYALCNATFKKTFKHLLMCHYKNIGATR
Summary of the method: (§4)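 Bound separated either by rapid filtration or, in some cases, by centrifugation at 21000g, 15 °C, 20 min. Pellet washed once, resuspended, counted by liquid scintillation. Triplicate determinations.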

[3] = biological target: T2, Muscarinic acetylcholine receptor M2 (Homo sapiens) (UniProt P08172); test: as §1; summary of the method: as §2
T2 sequence (whole entry): T1 sequence (P08172 whole entry)

[4] = system: T3, Muscarinic acetylcholine receptor M2 (Homo sapiens), P08172 [Y104A]; test: as §3; summary of the method: as §4
T3 sequence (whole entry): T1 sequence (P08172 whole entry) with Y104A

[5] = system: T4, Muscarinic acetylcholine receptor M2 (Homo sapiens), P08172 [Y177Q,T423H]; test: (§5) Displacement of [3H]-NMS from human muscarinic M2 Y177Q/T423H mutant expressed in Flp-In-CHO cells by liquid scintillation counting; summary of the method: as §2
T4 sequence (whole entry): T1 sequence (P08172 whole entry) with Y177Q, T423H

[6] = biological target: T5, Muscarinic acetylcholine receptor M5 (Homo sapiens) (UniProt P08912); test: (§6) Displacement of [3H]-NMS from wild-type human muscarinic M5 receptor expressed in CHO-K1 cells by liquid scintillation counting; summary of the method: as §2
T5 sequence (whole entry): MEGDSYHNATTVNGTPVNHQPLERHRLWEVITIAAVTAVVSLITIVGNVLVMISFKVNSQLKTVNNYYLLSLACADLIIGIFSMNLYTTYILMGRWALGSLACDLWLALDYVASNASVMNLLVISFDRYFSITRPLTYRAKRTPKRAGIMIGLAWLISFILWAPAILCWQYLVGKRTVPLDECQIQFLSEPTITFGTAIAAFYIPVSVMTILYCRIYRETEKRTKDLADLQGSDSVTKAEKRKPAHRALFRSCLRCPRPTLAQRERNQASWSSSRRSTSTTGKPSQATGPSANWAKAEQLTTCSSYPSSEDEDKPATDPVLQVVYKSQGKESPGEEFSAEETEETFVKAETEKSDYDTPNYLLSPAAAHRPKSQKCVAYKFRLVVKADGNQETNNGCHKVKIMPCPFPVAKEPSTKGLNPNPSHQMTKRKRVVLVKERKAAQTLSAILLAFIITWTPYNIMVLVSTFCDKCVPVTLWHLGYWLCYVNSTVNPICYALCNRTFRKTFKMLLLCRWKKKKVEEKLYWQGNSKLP

[7] = biological target: Muscarinic acetylcholine receptor M2 (Homo sapiens, UniProt P08172, Y177Q); test: (§7) Displacement of [3H]-NMS from human muscarinic M2 Y177Q mutant expressed in Flp-In-CHO cells by liquid scintillation counting; summary of the method: as §2
Muscarinic acetylcholine receptor M2 (Homo sapiens, UniProt P08172, Y177Q), sequence (P08172 whole entry Y177Q): as the sequence (P08172 whole entry Y104A) above, with A104Y, Y177Q counted along it

[8] = biological target: Muscarinic acetylcholine receptor M2 (Homo sapiens, UniProt P08172, T423H/Y177Q); test: as §5; summary of the method: as §2
Muscarinic acetylcholine receptor M2 (Homo sapiens, UniProt P08172, T423H/Y177Q), sequence (P08172 whole entry Y177Q/T423H): as the sequence (P08172 whole entry Y104A) above, with A104Y, Y177Q, T423H counted along it

[9] = biological target: Muscarinic acetylcholine receptor M2 (Homo sapiens, UniProt P08172, W422A); test: Displacement of [3H]-NMS from human muscarinic M2 W422A mutant expressed in Flp-In-CHO cells by liquid scintillation counting; summary of the method: as §2
Muscarinic acetylcholine receptor M2 (Homo sapiens, UniProt P08172, W422A), sequence (P08172 whole entry W422A): as the sequence (P08172 whole entry Y104A) above, with A104Y, W422A counted along it

[10] = biological target: T6, Muscarinic acetylcholine receptor M5 (Homo sapiens, UniProt P08912); test: as §6; summary of the method: as §2
T6 sequence (P08912 whole entry): T5 sequence (whole entry)

[11] = biological target: T2, Muscarinic acetylcholine receptor M2 (Homo sapiens); test: Antagonist activity at wild-type human muscarinic M2 receptor expressed in Flp-In-CHO cells assessed as inhibition of acetylcholine-induced effect at 0.1 to 100 uM by time-course assay
Summary of the method: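 DMR (label-free optical) in Flp-In-CHO cells stably expressing hM2, seeded 12500 cells/well, grown 20 h at 37 °C. Washed, rested 2 h at 28 °C in HBSS + 20 mM HEPES pH 7.0. Acetylcholine at maximally effective concentration, then antagonist; responses monitored 1 h. Representative experiment, n = 4, repeated at least twice on separate days.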

[12] = biological target: T2, Muscarinic acetylcholine receptor M2 (Homo sapiens); test: Antagonist activity at wild-type human muscarinic M2 receptor expressed in Flp-In-CHO cells assessed as inhibition of acetylcholine-induced effect at 100 uM in absence of atropine by time-course assay
[13] = biological target: T2, Muscarinic acetylcholine receptor M2 (Homo sapiens); test: Antagonist activity at wild-type human muscarinic M2 receptor expressed in Flp-In-CHO cells assessed as inhibition of acetylcholine-induced effect at 0.01 to 100 uM by time-course assay
Summary of the method: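 Label-free dynamic mass redistribution (Epic reader) in Flp-In-CHO cells stably expressing hM2, seeded at 12500 cells/well and grown 20 h at 37 °C to confluence. Cells washed and rested 2 h at 28 °C in HBSS with 20 mM HEPES, pH 7.0. DMR signal induced by a maximally effective acetylcholine concentration, antagonist then added and response followed over time. Representative experiment, n = 4, repeated at least twice on separate days.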

[14] = system: T7, Muscarinic acetylcholine receptor M2 (Homo sapiens), P08172 [Y177Q]; test: as §7; summary of the method: as §2
T7 sequence (whole entry): T1 sequence (P08172 whole entry) with Y177Q

SMILES	Ki [1] [µM]	Ki [2] [µM]	Ki [7] [µM]	Ki [8] [µM]	Ki [9] [µM]	Ki [10] [µM]	also measured
C[N+]1(C)[C@@H]2CC[C@@H]1CC(OC(=O)C(CO)c1ccccc1)C2 (stereo not given in full)	0.00182	0.011					
C[N+](C)(CCCCCC[N+](C)(C)CCCN1C(=O)c2ccccc2C1=O)CCCN1C(=O)c2ccccc2C1=O							pKA [3]: 6.55; pKA [4]: 6.59; pKA [5]: 5.47; pKA [6]: 4.37
C[N+](C)(CCCCCC[N+]1(C)[C@@H]2C[C@H](OC(=O)[C@H](CO)c3ccccc3)C[C@H]1[C@@H]1O[C@@H]12)CCCN1C(=O)c2ccccc2C1=O (stereo not given in full)	0.00813	0.0501	0.00708	0.00708	0.00692	0.017	
CC(C)(CN1C(=O)c2cccc3cccc(c23)C1=O)C[N+](C)(C)CCCCCC[N+]1(C)[C@@H]2C[C@H](OC(=O)[C@H](CO)c3ccccc3)C[C@H]1[C@@H]1O[C@@H]12 (stereo not given in full)	0.00617	0.132	0.00891	0.00331	0.00646	0.0055	
CN(C)CC#CCOC1=NOCC1	0.1						
CC(C)(CN1C(=O)c2cccc3cccc(c23)C1=O)C[N+](C)(C)CCCCCC[N+]1(C)[C@@H]2CC[C@@H]1CC(OC(=O)C(CO)c1ccccc1)C2 (relative stereo)	0.00282	0.0617	0.00851	0.00282	0.0214	0.0195	inhibition [11]: Active; inhibition [12]: inactive
C[N+](C)(C)CCCCCC[N+](C)(C)CC#CCOC1=NOCC1		1.29	0.0912	0.0646	0.275	3.98	
C[N+](C)(C)CCCCCC[N+]1(C)[C@@H]2C[C@H](OC(=O)[C@H](CO)c3ccccc3)C[C@H]1[C@@H]1O[C@@H]12 (stereo not given in full)	0.0479	0.309			0.0407	0.0209	
C[N+](C)(CC#CCOC1=NOCC1)CCCCCC[N+](C)(C)CCCN1C(=O)c2ccccc2C1=O	0.0912	0.204	0.275	0.2	0.0759	30.2	
CN1[C@@H]2CC[C@H]1CC(OC(=O)[C@H](CO)c1ccccc1)C2 (stereo not given in full)							inhibition [13]: Active
CC(C)(CN1C(=O)c2cccc3cccc(c23)C1=O)C[N+](C)(C)CCCCCC[N+](C)(C)CCCN1C(=O)c2ccccc2C1=O							pKA [3]: 7.7; pKA [4]: 7.64; pKA [14]: 6.23; pKA [5]: 5.82; pKA [6]: 5.05; inhibition [13]: Active
C[N+](C)(C)CCCCCC[N+]1(C)[C@@H]2CC[C@@H]1CC(OC(=O)C(CO)c1ccccc1)C2 (relative stereo)	0.0162	0.151	0.0186	0.0182	0.055	0.0871	
C[N+](C)(C)CC#CCOC1=NOCC1	0.00251	0.257	0.00871	0.00219	0.01	0.12	
CC(C)(CN1C(=O)c2cccc3cccc(c23)C1=O)C[N+](C)(C)CCCCCC[N+](C)(C)CC#CCOC1=NOCC1	0.0115	0.0145		0.0269	0.0195		

Reference: ChEMBL document CHEMBL3352008, “Dualsteric muscarinic antagonists--orthosteric binding pose controls allosteric subtype selectivity” (J Med Chem, 2014)
